The results in this text go back to ChEMBL document CHEMBL1157667, “Synthesis of glycyrrhetinic acid derivatives for the treatment of metabolic diseases” (Bioorg Med Chem, 2010).

Structures are written as SMILES. pIC50: −log10 of the molar value.

11-beta-hydroxysteroid dehydrogenase 1 (Homo sapiens), sequence (P28845 whole entry, looked up): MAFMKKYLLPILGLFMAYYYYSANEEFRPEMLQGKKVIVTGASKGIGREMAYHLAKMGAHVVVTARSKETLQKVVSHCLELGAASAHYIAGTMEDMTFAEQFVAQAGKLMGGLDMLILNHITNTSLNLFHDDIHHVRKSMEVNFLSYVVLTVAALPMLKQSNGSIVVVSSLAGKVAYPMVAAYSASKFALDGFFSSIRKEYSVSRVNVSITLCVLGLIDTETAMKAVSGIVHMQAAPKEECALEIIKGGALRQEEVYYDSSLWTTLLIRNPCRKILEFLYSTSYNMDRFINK
11-beta-hydroxysteroid dehydrogenase 1, sequence (P16232 whole entry): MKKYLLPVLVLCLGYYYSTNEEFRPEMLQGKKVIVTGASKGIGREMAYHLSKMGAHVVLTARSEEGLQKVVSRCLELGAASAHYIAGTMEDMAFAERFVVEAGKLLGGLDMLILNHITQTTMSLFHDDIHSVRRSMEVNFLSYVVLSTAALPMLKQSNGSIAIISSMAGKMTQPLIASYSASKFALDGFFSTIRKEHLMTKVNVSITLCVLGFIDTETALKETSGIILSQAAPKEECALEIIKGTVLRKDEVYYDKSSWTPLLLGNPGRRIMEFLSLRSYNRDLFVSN

One assay has as its target 11-beta-hydroxysteroid dehydrogenase 1 (Rattus norvegicus, UniProt P16232). Briefly: Inhibition of 11beta-HSD1 in rat liver assessed as cortisone level. Format: tissue-based.
By pIC50 is commonly meant −log10 of the IC50, conventionally taken in molar units. Regarding `CC1(C)[C@@H](O)CC[C@]2(C)[C@H]3C(=O)C=C4[C@@H]5C[C@@](C)(C(=O)O)CC[C@]5(C)CC[C@@]4(C)[C@]3(C)CC[C@@H]12` (stereo in doubt; 1) [ENOXOLONE], the pIC50 is 7.05.

In a further assay the target is 11-beta-hydroxysteroid dehydrogenase 1 (Homo sapiens) (UniProt P28845). Briefly: Inhibition of human recombinant 11beta-HSD1 expressed in HEK293 cells assessed as conversion of [1,2-3H]cortisone to cortisol at 1 uM after 10 mins by scintillation counting. The assay is classed as cell-based. The method, boiled down:
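Lysates of HEK-293 cells (no endogenous 11β-HSD) expressing recombinant human 11β-HSD1. Reduction of [1,2-3H]cortisone to cortisol was run for 10 min at 37 °C with 200 nM cortisone (final) and NADPH as cofactor; solvent ≤0.1%. Reactions were stopped with methanol containing 2 mM unlabeled cortisone and cortisol. Steroids were separated by TLC and counted by scintillation. Three independent experiments.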
What is called inhibition is the relative decrease from the control value, in per cent. With `CCNC(=O)N(CCCN(C)C)C(=O)[C@@]1(C)CC[C@]2(C)CC[C@]3(C)C(=CC(=O)[C@@H]4[C@@]5(C)CC[C@H](O)C(C)(C)[C@@H]5CC[C@]43C)[C@@H]2C1`, the inhibition was found to be 32.5%. For the compound `CC1(C)[C@H](O)CC[C@]2(C)[C@H]3C(=O)C=C4[C@@H]5C[C@@](C)(C(=O)O)CC[C@]5(C)CC[C@@]4(C)[C@]3(C)CC[C@@H]12`, the inhibition came to 97.4%. Still for that read-out and setting: to `CC(=O)O[C@H]1CC[C@]2(C)[C@H]3C(=O)C=C4[C@@H]5C[C@@](C)(C(=O)O)CC[C@]5(C)CC[C@@]4(C)[C@]3(C)CC[C@H]2C1(C)C` belongs 47.1%; to `CN(C)CCNC(=O)[C@@]1(C)CC[C@]2(C)CC[C@]3(C)C(=CC(=O)[C@@H]4[C@@]5(C)CC[C@H](O)C(C)(C)[C@@H]5CC[C@]43C)[C@@H]2C1`, 36%; to `CC1(C)[C@@H](O)CC[C@]2(C)[C@H]3C(=O)C=C4[C@@H]5C[C@@](C)(C(=O)N6CCC(C(=O)O)CC6)CC[C@]5(C)CC[C@@]4(C)[C@]3(C)CC[C@@H]12`, 19.5%. Consider `CC(=O)O[C@H]1CC[C@]2(C)[C@H]3C(=O)C=C4[C@@H]5C[C@@](C)(C=NO)CC[C@]5(C)CC[C@@]4(C)[C@]3(C)CC[C@H]2C1(C)C`, for which the inhibition amounted to 43.3%. On the same count and under the same terms, to `CC1(C)C(=O)CC[C@]2(C)[C@H]3C(=O)C=C4[C@@H]5C[C@@](C)(C(=O)O)CC[C@]5(C)CC[C@@]4(C)[C@]3(C)CC[C@@H]12` belongs 63.8%.

For `CON=C1CC[C@]2(C)[C@H]3C(=O)C=C4[C@@H]5C[C@@](C)(C(=O)O)CC[C@]5(C)CC[C@@]4(C)[C@]3(C)CC[C@H]2C1(C)C`, the inhibition turned out to be 63.2%. Same read-out and setting: the same measure for `CC1(C)[C@@H](O)CC[C@]2(C)[C@H]3C(=O)C=C4[C@@H]5C[C@@](C)(C(=O)O)CC[C@]5(C)CC[C@@]4(C)[C@]3(C)CC[C@@H]12` (stereo in doubt; 1): 91.2%.

For `CC1(C)[C@@H](O)CC[C@]2(C)[C@H]3C(=O)C=C4[C@@H]5C[C@@](C)(C(=O)NCC(=O)O)CC[C@]5(C)CC[C@@]4(C)[C@]3(C)CC[C@@H]12`, the inhibition amounted to 2.7%. Still for that read-out and setting: to `C#CCNC(=O)[C@@]1(C)CC[C@]2(C)CC[C@]3(C)C(=CC(=O)[C@@H]4[C@@]5(C)CC[C@H](O)C(C)(C)[C@@H]5CC[C@]43C)[C@@H]2C1` belongs 10.1%. Still for that read-out and setting: the same measure for `CC1(C)[C@@H](O)CC[C@]2(C)[C@H]3C(=O)C=C4[C@@H]5C[C@@](C)(C(=O)O)CC[C@]5(C)CC[C@@]4(C)[C@]3(C)CC[C@@H]12` (stereo in doubt; 23): 49.7%. For `CC(=O)O[C@H]1CC[C@]2(C)[C@H]3C(=O)C=C4[C@@H]5C[C@@](C)(C(=O)NN)CC[C@]5(C)CC[C@@]4(C)[C@]3(C)CC[C@H]2C1(C)C`, the inhibition amounted to 90.9%. `CC1(C)[C@@H](OC(=O)CCC(=O)O)CC[C@]2(C)[C@H]3C(=O)C=C4[C@@H]5C[C@@](C)(C(=O)O)CC[C@]5(C)CC[C@@]4(C)[C@]3(C)CC[C@@H]12`: the inhibition was found to be 87.7%.

On to `CC1(C)[C@@H](OP(=O)(O)O)CC[C@]2(C)[C@H]3C(=O)C=C4[C@@H]5C[C@@](C)(C(=O)O)CC[C@]5(C)CC[C@@]4(C)[C@]3(C)CC[C@@H]12`, for which the inhibition came to 86%. For `CC1(C)[C@@H](O)CC[C@]2(C)[C@H]3C(=O)C=C4[C@@H]5C[C@@](C)(C(=O)NCCO)CC[C@]5(C)CC[C@@]4(C)[C@]3(C)CC[C@@H]12`, the inhibition came to 2.9%. Still for that read-out and setting: the same measure for `C=CCNC(=O)[C@@]1(C)CC[C@]2(C)CC[C@]3(C)C(=CC(=O)[C@@H]4[C@@]5(C)CC[C@H](O)C(C)(C)[C@@H]5CC[C@]43C)[C@@H]2C1`: 6.2%. The same measure, in the same setting: the same measure for `CC1(C)[C@@H](O[C@H]2O[C@H](C(=O)O)[C@@H](O)[C@H](O)[C@H]2O[C@@H]2O[C@H](C(=O)O)[C@@H](O)[C@H](O)[C@H]2O)CC[C@]2(C)[C@H]3C(=O)C=C4[C@@H]5C[C@@](C)(C(=O)O)CC[C@]5(C)CC[C@@]4(C)[C@]3(C)CC[C@@H]12`: 63.2%.
